Test results: ChEMBL document CHEMBL1142961, “Novel selective inhibitors of the zinc plasmodial aminopeptidase PfA-M1 as potential antimalarial agents” (J Med Chem, 2007)

What was measured:
[1] = molecular target: T1, Aminopeptidase N (Plasmodium falciparum FcB1/Columbia) (UniProt O96935); experiment: Inhibition of Plasmodium falciparum FcB1 M1 aminopeptidase at 10 uM
T1 sequence (whole entry): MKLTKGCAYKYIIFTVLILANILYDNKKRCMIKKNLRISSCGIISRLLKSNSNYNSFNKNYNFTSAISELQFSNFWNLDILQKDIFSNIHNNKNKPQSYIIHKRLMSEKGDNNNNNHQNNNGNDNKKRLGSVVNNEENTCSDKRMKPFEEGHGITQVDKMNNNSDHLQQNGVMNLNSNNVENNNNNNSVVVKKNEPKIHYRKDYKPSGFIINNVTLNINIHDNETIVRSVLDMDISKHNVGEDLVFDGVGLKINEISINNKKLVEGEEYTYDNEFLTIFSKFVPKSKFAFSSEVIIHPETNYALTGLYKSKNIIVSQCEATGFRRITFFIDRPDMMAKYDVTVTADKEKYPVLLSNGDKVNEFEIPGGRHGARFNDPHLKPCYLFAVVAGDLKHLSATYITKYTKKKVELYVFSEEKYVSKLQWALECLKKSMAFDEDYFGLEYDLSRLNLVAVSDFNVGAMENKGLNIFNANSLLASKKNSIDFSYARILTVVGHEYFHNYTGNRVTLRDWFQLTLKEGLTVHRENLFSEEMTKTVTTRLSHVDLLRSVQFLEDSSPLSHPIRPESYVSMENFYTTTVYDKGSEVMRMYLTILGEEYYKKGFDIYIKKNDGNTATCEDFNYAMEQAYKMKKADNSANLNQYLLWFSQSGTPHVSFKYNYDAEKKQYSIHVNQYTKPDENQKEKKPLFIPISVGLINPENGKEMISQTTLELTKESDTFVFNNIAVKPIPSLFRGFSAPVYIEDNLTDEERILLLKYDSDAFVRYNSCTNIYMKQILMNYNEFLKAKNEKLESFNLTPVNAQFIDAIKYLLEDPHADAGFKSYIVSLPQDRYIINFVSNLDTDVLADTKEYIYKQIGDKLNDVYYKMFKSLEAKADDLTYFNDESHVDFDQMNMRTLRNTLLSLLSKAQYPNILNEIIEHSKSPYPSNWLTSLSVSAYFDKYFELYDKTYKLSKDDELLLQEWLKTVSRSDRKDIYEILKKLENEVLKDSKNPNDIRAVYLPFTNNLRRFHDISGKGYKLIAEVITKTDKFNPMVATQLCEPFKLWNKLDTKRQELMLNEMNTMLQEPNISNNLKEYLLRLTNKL
In short: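 Native enzyme purified from P. falciparum FcB1, diluted 10-fold in 25 mM Tris-HCl pH 7.4. Preincubated with inhibitor for 10 min at room temperature, then Leu-pNA substrate added (0.3 mM stock, Km 0.099 mM). Kinetics followed at 405 nm at room temperature. Initial velocities normalized to a no-inhibitor control. Single-point screen at 10 µM; IC50 from velocity versus inhibitor concentration curves. Bestatin used as reference.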

[2] = molecular target: T2, Aminopeptidase N (Sus scrofa) (UniProt P15145); experiment: Inhibition of pig kidney microsomal APN at 10 uM
T2 sequence (whole entry): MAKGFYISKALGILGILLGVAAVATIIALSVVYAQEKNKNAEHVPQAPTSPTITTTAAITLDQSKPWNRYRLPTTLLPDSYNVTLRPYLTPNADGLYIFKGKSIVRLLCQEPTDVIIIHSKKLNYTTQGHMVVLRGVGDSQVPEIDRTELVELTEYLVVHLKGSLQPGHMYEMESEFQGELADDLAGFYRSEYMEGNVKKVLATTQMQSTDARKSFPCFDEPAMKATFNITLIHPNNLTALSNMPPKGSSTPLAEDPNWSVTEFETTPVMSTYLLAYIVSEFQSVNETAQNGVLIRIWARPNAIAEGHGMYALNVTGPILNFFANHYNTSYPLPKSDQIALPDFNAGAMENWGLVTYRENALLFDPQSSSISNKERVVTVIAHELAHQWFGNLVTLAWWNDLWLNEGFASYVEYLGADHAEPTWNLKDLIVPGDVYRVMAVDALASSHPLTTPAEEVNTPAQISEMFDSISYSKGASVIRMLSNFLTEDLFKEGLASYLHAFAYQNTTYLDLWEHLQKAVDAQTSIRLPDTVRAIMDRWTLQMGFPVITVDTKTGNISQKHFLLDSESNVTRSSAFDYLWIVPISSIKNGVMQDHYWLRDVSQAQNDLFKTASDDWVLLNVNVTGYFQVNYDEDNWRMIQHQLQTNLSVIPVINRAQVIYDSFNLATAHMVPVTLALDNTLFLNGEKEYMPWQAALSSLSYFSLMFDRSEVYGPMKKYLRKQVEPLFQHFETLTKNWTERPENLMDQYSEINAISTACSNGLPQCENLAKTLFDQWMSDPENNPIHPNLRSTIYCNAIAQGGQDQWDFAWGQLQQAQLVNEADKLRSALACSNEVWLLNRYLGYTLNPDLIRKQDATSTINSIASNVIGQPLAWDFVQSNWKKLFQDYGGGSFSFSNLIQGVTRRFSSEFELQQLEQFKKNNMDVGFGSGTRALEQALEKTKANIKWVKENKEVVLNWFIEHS
In short: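 Porcine kidney microsomal APN (ammonium sulfate suspension) diluted 600-fold in 25 mM Tris-HCl pH 7.4. Preincubated with inhibitor for 10 min at room temperature, then Leu-pNA added (0.3 mM stock). Hydrolysis followed at 405 nm at room temperature. Rates normalized to a no-inhibitor control. Single point at 10 µM; IC50 from concentration-velocity curves. Bestatin used as reference.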

Row | Structure (SMILES) | inhibition [1] [%] | inhibition [2] [%]
1 | NC(C(=O)NO)C(=O)N1CCN(Cc2ccccc2)CC1 (centres undefined) | 18 | -5
2 | NC(C(=O)NO)C(=O)N1CCC2(CCNc3ccccc3O2)CC1 (centres undefined) | -4 | 9
3 | O=C(NO)C(Cc1cccc(Oc2ccccc2)c1)C(=O)N1CCN(C(c2ccccc2)c2ccccc2)CC1 (centres undefined) | -6 | 41
4 | O=C(CC(=O)NC1CCN(Cc2ccccc2)CC1)NO | -2 | 14
5 | O=C(CC(=O)N1CCC(n2c(=O)[nH]c3ccccc32)CC1)NO | 6 | 19
6 | O=C(CC(=O)NCCc1ccccc1)NO | -2 | 27
7 | O=C(NO)C(Cc1cccc(Oc2ccccc2)c1)C(=O)N1CCC2(CC1)C(=O)NCN2c1ccccc1 (centres undefined) | 65 | 70
8 | O=C(NO)C(Cc1cccc(Oc2ccccc2)c1)C(=O)N1CCN(Cc2ccc3c(c2)OCO3)CC1 (centres undefined) | 97 | 31
9 | O=C(NO)C(Cc1cccc(Oc2ccccc2)c1)C(=O)N1CCC2(CCNc3ccccc3O2)CC1 (centres undefined) | 48 | 81
10 | NC(C(=O)NO)C(=O)NC1Cc2ccccc2C1 (centres undefined) | 20 | 36
11 | NC(C(=O)NO)C(=O)N1CCC(n2c(=O)[nH]c3ccccc32)CC1 (centres undefined) | 12 | 34
12 | CC(C)CC(C(=O)NO)C(=O)N1CCN(Cc2ccc3c(c2)OCO3)CC1 (centres undefined) | 21 | 19
13 | O=C(CC(=O)N1CCN(c2ccccc2)CC1)NO | -9 | 11
14 | NC(C(=O)NO)C(=O)NCc1cccnc1 (centres undefined) | -6 | 24
15 | O=C(CC(=O)N[C@H]1CCN(Cc2ccccc2)C1)NO | -3 | 19
16 | Cc1ccccc1CNC(=O)C(N)C(=O)NO (centres undefined) | 9 | 23
17 | NC(C(=O)NO)C(=O)NCc1ccccc1 (centres undefined) | 10 | 77
18 | NC(C(=O)NO)C(=O)NCc1ccc(C(F)(F)F)cc1 (centres undefined) | 6 | 55
19 | NC(C(=O)NO)C(=O)NCCc1ccccn1 (centres undefined) | -7 | 22
20 | O=C(NO)C(Cc1cccc(Oc2ccccc2)c1)C(=O)NCc1ccc(F)cc1 (centres undefined) | 35 | 22
21 | O=C(CC(=O)NCCNc1cccc2ccccc12)NO | 0 | 14
22 | O=C(CC(=O)NCc1cccnc1)NO | 3 | 18
23 | CN(CCCNC(=O)CC(=O)NO)c1ccccc1 | 22 | 32
24 | O=C(CC(=O)N1CCN(Cc2ccc3c(c2)OCO3)CC1)NO | 7 | 11
25 | NC(C(=O)NO)C(=O)NC1CCN(Cc2ccccc2)CC1 (centres undefined) | -4 | 25

The next lines start with the values.

Row | inhibition [1] [%] | inhibition [2] [%] | Structure (SMILES)
26 | 74 | 90 | CC(C)CC(C(=O)NO)C(=O)N1CCc2ccccc2C1 (centres undefined)
27 | 41 | 81 | O=C(NO)C(Cc1cccc(Oc2ccccc2)c1)C(=O)NCc1cccc(-c2ccccc2)c1 (centres undefined)
28 | 36 | 52 | CC(C)CN(CCCCc1ccccc1)C(=O)C(Cc1cccc(Oc2ccccc2)c1)C(=O)NO (centres undefined)
29 | 5 | 32 | O=C(CC(=O)N(CCc1ccccc1)Cc1ccccc1)NO
30 | 75 | 56 | O=C(NO)C(Cc1ccccc1)C(=O)N(CCc1ccccc1)Cc1ccccc1 (centres undefined)
31 | 77 | 83 | CN(CCCNC(=O)C(Cc1cccc(Oc2ccccc2)c1)C(=O)NO)c1ccccc1 (centres undefined)
32 | 7 | 32 | O=C(NO)C(Cc1ccccc1)C(=O)N1CCC2(CCNc3ccccc3O2)CC1 (centres undefined)
33 | 45 | 28 | CC(C)CN(CCCCc1ccccc1)C(=O)C(Cc1ccccc1)C(=O)NO (centres undefined)
34 | 37 | -1 | CC(C)CN(CCCCc1ccccc1)C(=O)C(N)C(=O)NO (centres undefined)
35 | 64 | 8 | NC(C(=O)NO)C(=O)NCCCc1ccccc1 (centres undefined)
36 | -2 | 19 | CC(C)CC(C(=O)NO)C(=O)N1CCN(C(c2ccccc2)c2ccccc2)CC1 (centres undefined)
37 | 99 | 86 | Cc1ccccc1CNC(=O)C(Cc1cccc(Oc2ccccc2)c1)C(=O)NO (centres undefined)
38 | 43 | 28 | O=C(NO)C(Cc1ccccc1)C(=O)N[C@H]1CCN(Cc2ccccc2)C1 (some centres undefined)
39 | 24 | 45 | CC(C)CC(C(=O)NO)C(=O)NCc1ccc(C(F)(F)F)cc1 (centres undefined)
40 | 56 | 42 | NC(C(=O)NO)C(=O)NCCCCc1ccccc1 (centres undefined)
41 | 30 | 86 | CC(C)CC(C(=O)NO)C(=O)NCCc1ccccn1 (centres undefined)

Row | inhibition [1] [%] | inhibition [2] [%] | Structure (SMILES)
42 | 42 | 105 | CC(C)CC(C(=O)NO)C(=O)N(CCc1ccccc1)Cc1ccccc1 (centres undefined)
43 | 40 | 22 | O=C(NO)C(Cc1ccccc1)C(=O)N1CCC2(CC1)C(=O)NCN2c1ccccc1 (centres undefined)
44 | 66 | 81 | CC(C)CC(C(=O)NO)C(=O)NCCCN(C)c1ccccc1 (centres undefined)
45 | 35 | 62 | NC(C(=O)NO)C(=O)NCc1cccc(-c2ccccc2)c1 (centres undefined)
46 | 66 | 78 | O=C(NO)C(Cc1cccc(Oc2ccccc2)c1)C(=O)NCCNc1cccc2ccccc12 (centres undefined)
47 | 22 | 45 | CC(C)CN(CCCCc1ccccc1)C(=O)CC(=O)NO
48 | -1 | 29 | CN(Cc1ccccc1)C(=O)C(N)C(=O)NO (centres undefined)
49 | 38 | 63 | O=C(NO)C(Cc1cccc(Oc2ccccc2)c1)C(=O)N1CCN(c2ccccc2)CC1 (centres undefined)
50 | 38 | 103 | CC(C)CC(C(=O)NO)C(=O)N1CCN(c2ccccc2)CC1 (centres undefined)
51 | 19 | 36 | O=C(CC(=O)NCCCCc1ccccc1)NO
52 | 80 | 95 | CN(CCCCc1ccccc1)C(=O)C(Cc1cccc(Oc2ccccc2)c1)C(=O)NO (centres undefined)
53 | 3 | 57 | CC(C)CC(C(=O)NO)C(=O)NC1CCN(Cc2ccccc2)CC1 (centres undefined)
54 | 61 | 93 | CC(C)CC(C(=O)NO)C(=O)NC1Cc2ccccc2C1 (centres undefined)
55 | 67 | 85 | O=C(NO)C(Cc1cccc(Oc2ccccc2)c1)C(=O)NCCc1ccccn1 (centres undefined)
56 | -5 | 10 | NC(C(=O)NO)C(=O)N1CCN(C(c2ccccc2)c2ccccc2)CC1 (centres undefined)
57 | 51 | 31 | NC(C(=O)NO)C(=O)NCc1cccc(Oc2ccccc2)c1 (centres undefined)
